ChEMBL document CHEMBL3856193, “Combretastatin A-4 analogues with benzoxazolone scaffold: Synthesis, structure and biological activity” (Eur J Med Chem, 2016)

Tests used:
[1] = Growth inhibition of human HepG2 cells measured after 72 hrs by MTT assay; assay type: functional, cell-based; conditions: HepG2, 72 h
Method in brief: (§1)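 Cells seeded at 1 x 10^4/100 µL, treated 24 h later with drug diluted from 2 mmol/L DMSO stock (0.01% DMSO final), 72 h incubation. MTT added for 3 h at 37°C, formazan dissolved in 0.1 N HCl/isopropanol, OD read at 550/630 nm. Eight replicates per concentration, mean ± SD. IC50 from curve fitting. Cells kept at 37°C in humidified CO2.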

[2] = Growth inhibition of human EAhy926 cells measured after 72 hrs by MTT assay; assay type: functional, cell-based; conditions: EA.hy 926, 72 h; method in brief: as §1
[3] = Growth inhibition of human K562 cells measured after 72 hrs by MTT assay; assay type: functional, cell-based; conditions: K562, 72 h; method in brief: as §1
[4] = Solubility of compound in water; assay type: physicochemical; conditions: buffer

SMILES	IC50 [1] [µM]	IC50 [2] [µM]	IC50 [3] [µM]	solubility [4]
COc1cc(/C=C\c2ccc3oc(=O)n(C)c3c2)cc(OC)c1OC	39.7	> 50	> 50	
COc1ccc(/C=C\c2ccc3oc(=O)n(C)c3c2)cc1	48.1	15.1	24.2	
COc1ccc(/C=C\c2cc(OC)c(OC)c(OC)c2)cc1N.Cl				Soluble
COc1cc(/C=C\c2cccc3c2oc(=O)n3C)cc(OC)c1OC	1.07	10.3	0.71	
COc1ccc(/C=C\c2cccc3oc(=O)n(C)c23)cc1OC	> 50	> 50	2.07	
COc1ccc(/C=C\c2cccc3oc(=O)n(C)c23)cc1	16.1	39.9	0.96	
COc1cc(/C=C\c2cccc3oc(=O)n(C)c23)cc(OC)c1OC	19	14.8	10.1	
COc1ccc(/C=C\c2ccc3c(c2)oc(=O)n3C)cc1OC	38.3	> 50	> 50	
